Screening data: PubChem BioAssay, Broad Institute
C2C12 statin = protects C2C12 myotubes from simvastatin toxicity | ATP luminescence, 48 h; scaled: DMSO 0, geranylgeraniol control 100 | rescue of ATP level, % at 7.49 µM | 330,000 tested, 0.78% active;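 active = mean ATP rescue above about 67%, or every replicate alone reaching that limit, limit read from the data, passing the limit was not always enough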;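 also: myotubes were challenged with 10 µM simvastatin during compound exposure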
DENV2 CPE rescue = protects cells from dengue virus 2 cytopathic effect | DENV2-infected cells, cytopathic effect rescue, plate reader | CPE inhibition, % at 9.99 µM | 350,000 tested, 1.7% active | AID 651640; in the data active = CPE inhibition above about 20%, passing the limit was not always enough; tested in BHK-21 cells
E-sel inducer = induces E-selectin expression in human endothelial cells; P16581; HUVEC E-selectin immunofluorescence imaging; normalized: neutral wells 0, TNF-alpha wells 100; activation, % at 7.58 µM; 260,000 tested, 0.37% active; AID 686992;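 active = mean E-selectin-positive cell signal at least 10% of the positive control, reached in at least 60% of replicates, without over 20% cell loss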
Target sequence (P16581 whole entry, looked up): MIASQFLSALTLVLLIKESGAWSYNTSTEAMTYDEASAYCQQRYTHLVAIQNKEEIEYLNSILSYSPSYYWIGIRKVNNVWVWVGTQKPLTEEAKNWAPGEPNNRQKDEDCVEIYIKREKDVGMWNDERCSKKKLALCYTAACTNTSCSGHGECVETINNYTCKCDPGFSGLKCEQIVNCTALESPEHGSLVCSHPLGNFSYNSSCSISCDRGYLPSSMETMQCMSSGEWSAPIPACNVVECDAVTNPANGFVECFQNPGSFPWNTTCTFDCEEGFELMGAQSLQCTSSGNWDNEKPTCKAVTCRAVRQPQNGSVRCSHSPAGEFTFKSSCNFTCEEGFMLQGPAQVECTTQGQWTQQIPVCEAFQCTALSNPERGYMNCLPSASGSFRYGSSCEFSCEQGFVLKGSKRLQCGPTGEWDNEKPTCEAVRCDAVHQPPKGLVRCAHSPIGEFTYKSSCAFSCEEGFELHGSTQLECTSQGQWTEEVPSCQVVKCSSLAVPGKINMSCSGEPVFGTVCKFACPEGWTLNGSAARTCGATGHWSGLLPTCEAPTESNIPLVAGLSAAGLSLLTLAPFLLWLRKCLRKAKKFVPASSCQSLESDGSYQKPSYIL
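Assay system: HUVEC primary endothelial cells. Input: 3,000 HUVEC seeded per well. Doses: one compound dose added by pin transfer. Read-out basis: % PE-positive cells. Benchmarks: TNF-alpha high, DMSO low. Detection: immunofluorescence imaging. Buffer or medium: EGM-2, gelatin.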
Of the large screens only hits and unclear results are named; the others gave an inactive call. An excerpt weighted towards active compounds, which were near 2.2% of everything screened.

C[C@@H]1CCCCO[C@H](CN(C)C(=O)Nc2cccc3ccccc23)[C@H](C)CN([C@@H](C)CO)C(=O)c2cc(NS(C)(=O)=O)ccc2O1	none (no result: C2C12 statin)
Cc1ccc(S(=O)(=O)N(C)C[C@@H]2Oc3ccc(NC(=O)c4ccncc4)cc3CC(=O)N([C@@H](C)CO)C[C@@H]2C)cc1	DENV2 CPE rescue 56.8
COc1ccc(CN(C)C[C@@H]2Oc3c(NC(=O)Nc4ccccc4)cccc3C(=O)N([C@@H](C)CO)C[C@@H]2C)cc1	none
O=C(Nc1cccc(O)c1)c1ccc(C(F)(F)F)cc1	DENV2 CPE rescue inconclusive (no result: E-sel inducer)
C[C@@H]1CN([C@H](C)CO)C(=O)c2cc(NC(=O)Cn3cnnn3)ccc2O[C@@H]1CN(C)Cc1ccc(Oc2ccccc2)cc1	E-sel inducer 88.5
COc1cccc(-c2ccc([C@@H]3[C@H](CO)N4CCCCN(C(=O)c5ccc(F)cc5)C[C@@H]34)cc2)c1	DENV2 CPE rescue 41
O=C(c1ccco1)N1CCN(C2c3ccccc3-c3ccccc32)CC1	DENV2 CPE rescue 54.4
C[C@@H]1CN([C@@H](C)CO)C(=O)c2cc(NS(C)(=O)=O)ccc2O[C@@H](C)CCCCO[C@@H]1CN(C)S(=O)(=O)c1ccc(Cl)cc1	DENV2 CPE rescue 20
O=C(c1cccc(-c2ccc(O)cc2)c1)N1CCOCC1	none (no result: DENV2 CPE rescue, E-sel inducer)
O=C1C(SC(F)(F)C(F)F)=C(C(F)(F)F)OC2C3C=CC(C3)C12 (configuration not stated)	C2C12 statin 106.7 (no result: DENV2 CPE rescue, E-sel inducer)
C[C@H]1CN([C@@H](C)CO)C(=O)Cc2cc(NC(=O)C3CC3)ccc2O[C@@H]1CN(C)Cc1ccc(Cl)c(Cl)c1	none
CCC(=O)Nc1ccc2c(c1)C(=O)N(C)[C@@H]1CC[C@@H](CC(=O)NCC3CCCCC3)O[C@H]1CO2	none
O=C(CCl)NC1CCCc2ccccc21 (configuration not stated)	none (no result: C2C12 statin)
C[C@H](CO)N1C[C@H](C)[C@@H](CN(C)Cc2ccncc2)Oc2ncc(C#Cc3ccccn3)cc2C1=O	none
Nc1nc2nn(-c3ccccc3)nc2c(=O)[nH]1	none
CNC[C@H]1Oc2c(NC(=O)NC(C)C)cccc2C(=O)N([C@H](C)CO)C[C@H]1C	none
C[C@@H]1CN([C@H](C)CO)C(=O)c2cc(NC(=O)CCC(F)(F)F)ccc2O[C@@H]1CN(C)Cc1ccc(Cl)c(Cl)c1	none
O=C(CC1CC1)N1CC(=O)N2[C@@H](CO)[C@@H](c3ccc(C#Cc4cccc(F)c4)cc3)[C@@H]2C1	DENV2 CPE rescue 29 (no result: C2C12 statin)
CC(C)(C)OC(=O)CNC(=O)c1[nH]cnc1C(=O)N[C@@H](Cc1ccccc1)C(=O)OC(C)(C)C	DENV2 CPE rescue 54.0
COc1cccc(-c2ccc([C@H]3[C@H]4CNCC(=O)N4[C@H]3CO)cc2)c1	DENV2 CPE rescue 22 (no result: C2C12 statin)
Cc1noc(C)c1NC(=O)Nc1ccc2c(c1)C(=O)N([C@@H](C)CO)C[C@@H](C)[C@H](CN(C)S(=O)(=O)c1ccc(Cl)cc1)O2	DENV2 CPE rescue 28.2
CC(C)NC(=O)Nc1ccc2c(c1)CC(=O)N([C@H](C)CO)C[C@@H](C)[C@H](CN(C)Cc1ccc(Cl)c(Cl)c1)O2	none
Nc1c(C(=O)N/N=C/c2ccc([N+](=O)[O-])cc2)cnn1-c1ccccc1	DENV2 CPE rescue 45.9 (no result: E-sel inducer)
O=C(/C=C/c1ccc[nH]1)c1ccc(F)cc1	none (no result: C2C12 statin)
Cc1noc(C)c1NC(=O)Nc1cccc2c1O[C@@H](CN(C)C(=O)NC(C)C)[C@H](C)CN([C@H](C)CO)C2=O	none
Cc1ccc(Cn2c(=O)c3ccccc3n3c(CCC(=O)O)nnc23)cc1	none
COc1ccccc1-c1cn(CC[C@H]2CC[C@H](NC(=O)NC(C)C)[C@H](CO)O2)nn1	none
COc1ccc(NC(=O)Nc2ccc3c(c2)[C@@H]2C[C@@H](CC(=O)NC4CCCC4)O[C@@H](CO)[C@@H]2O3)cc1	none
CN1CCN(C(=O)CN2C(=O)CC(C)(C)S(=O)(=O)c3ccccc32)CC1	none (no result: DENV2 CPE rescue, E-sel inducer)
COc1ccc(N(CC(=O)Nc2ccc(S(=O)(=O)N3CCOCC3)cc2)S(C)(=O)=O)cc1OC	none
COc1ccc(S(=O)(=O)N(C)C[C@@H]2Oc3c(NC(=O)c4ccc(-c5nccs5)cc4)cccc3C(=O)N([C@H](C)CO)C[C@H]2C)cc1	none (no result: C2C12 statin, E-sel inducer)
CCCNC(=O)N1CCC2(CC1)CN(C(=O)c1ccncc1)[C@H](CO)c1[nH]c3cc(OC)ccc3c12	none (no result: C2C12 statin)
C[C@@H]1CN([C@@H](C)CO)C(=O)c2cc(NC(=O)Nc3ccc(F)cc3)ccc2O[C@@H]1CN(C)S(=O)(=O)c1cccs1	E-sel inducer 160.8
Cc1noc(C)c1NC(=O)N(C)C[C@H]1Oc2ccc(NC(=O)NC3CCCCC3)cc2CC(=O)N([C@H](C)CO)C[C@H]1C	DENV2 CPE rescue 21.6
C[C@@H](O)C#Cc1ccc([C@@H]2[C@@H](CO)N3CCCCN(S(=O)(=O)c4ccccc4)C[C@@H]23)cc1	none (no result: C2C12 statin)
CO[C@@H](CN(C)C(=O)c1ccccc1F)[C@H](C)CN([C@@H](C)CO)S(=O)(=O)c1ccc(C)cc1	none
Cc1noc(C)c1NC(=O)N(C)C[C@@H]1Oc2ccc(NS(=O)(=O)c3cn(C)cn3)cc2CC(=O)N([C@@H](C)CO)C[C@H]1C	none (no result: E-sel inducer)
Cc1ccc(OCC(=O)N2CCN(c3nnc(-c4ccc(C)cc4)c4ccccc34)CC2)cc1	none (no result: DENV2 CPE rescue, E-sel inducer)
C[C@H]1CN([C@@H](C)CO)C(=O)c2cc(C#CC3CCCCC3)cnc2O[C@@H]1CN(C)C	none (no result: DENV2 CPE rescue)
C[C@@H]1CN([C@@H](C)CO)S(=O)(=O)c2ccc(-c3cccc(F)c3)cc2O[C@H]1CN(C)C(=O)c1cccc(F)c1	DENV2 CPE rescue inconclusive
Cc1ccc(S(=O)(=O)N(Cc2ccccc2)Cc2ccco2)cc1	none (no result: DENV2 CPE rescue, E-sel inducer)
Nc1ccc(C(=O)Nc2ccc3cc(S(=O)(=O)O)ccc3c2)cc1	C2C12 statin 93 (no result: E-sel inducer)
CCN1C[C@@H]2[C@@H]3C(=O)N(C)C(=O)[C@@H]3[C@](CC)(C(=O)OC)N2C1=NC	none
CN1C(=O)C(O)(C2CCCCCC2=O)c2ccccc21 (configuration not stated)	none
CCc1ccc(Nc2n[n+](-c3ccccc3)c(-c3ccc(C(=O)O)cc3)s2)cc1	DENV2 CPE rescue 23 (no result: E-sel inducer)
COc1ccccc1OCC(=O)Nc1ccc(N2CCOCC2)cc1N1CCOCC1	DENV2 CPE rescue 29
CC=Cc1ccc2n(c1=O)C[C@H]1[C@H](CO)[C@@H](C(=O)NCC3CC3)N(Cc3cccnc3)[C@@H]21 (mixture of isomers)	none
COC(=O)CCC(=O)NNC(=O)c1ccc(Br)cc1	C2C12 statin 101 (no result: DENV2 CPE rescue, E-sel inducer)
CCN(C[C@H]1[C@H](c2ccc(C3=CCCC3)cc2)[C@@H](CO)N1C(C)=O)C(C)=O	DENV2 CPE rescue inconclusive
N#Cc1c(N)[nH]c(C(=O)c2ccccc2)c1-c1ccc(Br)cc1	DENV2 CPE rescue 57.1 (no result: C2C12 statin)
COCCCNC(=O)c1c(N)n(-c2cccc(S(N)(=O)=O)c2)c2nc3ccccc3nc12	none (no result: DENV2 CPE rescue, E-sel inducer)
COc1cc(-c2noc(-c3ccccc3C(=O)NCc3ccco3)n2)cc(OC)c1OC	C2C12 statin 100.2 (no result: DENV2 CPE rescue, E-sel inducer)
Nc1nc(NC(=O)c2ccccc2)nn1-c1ccccc1	none
O=C(C[C@@H]1CC[C@H]2[C@@H](COC[C@@H](O)CN2CCc2ccccc2)O1)NCc1ccccc1	none
